Reference: ChEMBL document CHEMBL4376860, “Discovery of Novel Dual Poly(ADP-ribose)polymerase and Phosphoinositide 3-Kinase Inhibitors as a Promising Strategy for Cancer Therapy” (J Med Chem, 2020)
Active and inactive are the calls of the source. No cut-off for these calls is given here.

Columns and labels:
[1] = target: Poly [ADP-ribose] polymerase 1 (Homo sapiens, UniProt P09874); assay: Inhibition of recombinant human PARP1 using histone as substrate after 1 hr in presence of biotinylated NAD+ by ELISA
Chain of Poly [ADP-ribose] polymerase 1 (P09874 whole entry, canonical isoform): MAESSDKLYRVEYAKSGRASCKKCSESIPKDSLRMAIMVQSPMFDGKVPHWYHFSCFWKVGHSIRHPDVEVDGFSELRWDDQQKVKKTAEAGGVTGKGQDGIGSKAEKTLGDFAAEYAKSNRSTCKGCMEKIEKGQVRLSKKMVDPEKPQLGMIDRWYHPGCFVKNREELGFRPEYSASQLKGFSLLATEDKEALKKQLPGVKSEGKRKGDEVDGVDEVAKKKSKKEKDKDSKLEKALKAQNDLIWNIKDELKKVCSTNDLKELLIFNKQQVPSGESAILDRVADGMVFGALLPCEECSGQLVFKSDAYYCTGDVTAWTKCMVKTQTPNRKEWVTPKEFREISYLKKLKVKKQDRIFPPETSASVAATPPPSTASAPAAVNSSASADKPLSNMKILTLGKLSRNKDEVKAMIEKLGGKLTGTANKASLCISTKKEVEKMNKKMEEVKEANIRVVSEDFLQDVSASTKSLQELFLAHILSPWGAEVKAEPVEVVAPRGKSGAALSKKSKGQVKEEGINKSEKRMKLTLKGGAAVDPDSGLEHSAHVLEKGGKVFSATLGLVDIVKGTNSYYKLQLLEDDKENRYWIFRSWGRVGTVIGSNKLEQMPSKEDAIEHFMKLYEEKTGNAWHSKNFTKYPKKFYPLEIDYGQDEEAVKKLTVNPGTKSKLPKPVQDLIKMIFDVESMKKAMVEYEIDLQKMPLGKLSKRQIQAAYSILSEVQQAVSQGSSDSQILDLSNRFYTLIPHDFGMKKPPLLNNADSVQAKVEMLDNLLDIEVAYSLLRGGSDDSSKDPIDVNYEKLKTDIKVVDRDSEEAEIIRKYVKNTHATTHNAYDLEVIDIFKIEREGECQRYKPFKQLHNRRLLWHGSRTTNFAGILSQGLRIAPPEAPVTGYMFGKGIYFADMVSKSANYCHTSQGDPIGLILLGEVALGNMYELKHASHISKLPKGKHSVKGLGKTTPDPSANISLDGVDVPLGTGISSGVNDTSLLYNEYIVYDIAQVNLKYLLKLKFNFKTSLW

[2] = target: Phosphatidylinositol 4,5-bisphosphate 3-kinase catalytic subunit alpha isoform (Homo sapiens, UniProt P42336); assay: Inhibition of PI3Kalpha (unknown origin) using PIP2 as substrate measured after 1 hr by ADP-glo plus luminescence assay
Chain of Phosphatidylinositol 4,5-bisphosphate 3-kinase catalytic subunit alpha isoform (P42336 whole entry, canonical isoform): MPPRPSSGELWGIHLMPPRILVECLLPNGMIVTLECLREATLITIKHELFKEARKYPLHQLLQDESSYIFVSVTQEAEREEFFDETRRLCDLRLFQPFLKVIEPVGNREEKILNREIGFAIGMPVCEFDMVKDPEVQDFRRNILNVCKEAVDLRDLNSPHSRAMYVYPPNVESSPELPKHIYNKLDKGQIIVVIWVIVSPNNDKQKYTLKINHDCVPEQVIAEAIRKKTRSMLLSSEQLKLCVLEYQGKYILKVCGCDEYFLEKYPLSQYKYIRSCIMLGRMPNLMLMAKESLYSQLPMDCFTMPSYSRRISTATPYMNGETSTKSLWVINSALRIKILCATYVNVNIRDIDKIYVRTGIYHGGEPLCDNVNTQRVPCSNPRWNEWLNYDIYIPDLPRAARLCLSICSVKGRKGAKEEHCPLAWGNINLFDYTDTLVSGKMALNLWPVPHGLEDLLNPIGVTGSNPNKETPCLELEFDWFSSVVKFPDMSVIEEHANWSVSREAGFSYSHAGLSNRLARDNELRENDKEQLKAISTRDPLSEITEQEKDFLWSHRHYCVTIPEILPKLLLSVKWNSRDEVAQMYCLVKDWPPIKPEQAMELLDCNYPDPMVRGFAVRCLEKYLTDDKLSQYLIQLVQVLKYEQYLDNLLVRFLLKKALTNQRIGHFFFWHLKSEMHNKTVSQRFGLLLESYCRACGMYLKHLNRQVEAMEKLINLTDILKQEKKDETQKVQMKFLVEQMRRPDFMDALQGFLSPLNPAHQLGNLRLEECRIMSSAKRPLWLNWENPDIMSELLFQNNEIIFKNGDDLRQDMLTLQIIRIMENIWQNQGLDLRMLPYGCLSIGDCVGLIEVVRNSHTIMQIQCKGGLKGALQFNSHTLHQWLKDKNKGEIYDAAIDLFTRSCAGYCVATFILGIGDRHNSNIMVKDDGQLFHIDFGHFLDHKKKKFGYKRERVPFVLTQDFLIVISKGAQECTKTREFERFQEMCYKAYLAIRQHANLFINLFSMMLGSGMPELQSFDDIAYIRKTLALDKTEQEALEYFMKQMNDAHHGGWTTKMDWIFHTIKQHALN

HCT-116 = assay: Antiproliferative activity against human HCT116 cells measured after 7 days by Celltiter-glo assay; assay type: functional, cell-based; conditions: HCT-116, 168 h
Outline: (§1)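 Cells maintained in RPMI1640 with 10% FBS at 37 °C, 5% CO2. Seeded the day before dosing, grown 12 h, then exposed to graded compound concentrations for 7 days. CellTiter-Glo reagent added, 10 min at room temperature, luminescence read. Inhibition % = (1-(RLU compound - RLU blank)/(RLU DMSO - RLU blank))×100. IC50 from nonlinear regression, normalized dose-response fit.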

HCC1937 = assay: Antiproliferative activity against human HCC1937 cells measured after 7 days by Celltiter-glo assay; assay type: functional, cell-based; conditions: HCC1937, 168 h; outline: as §1
MDA-MB-231 = assay: Antiproliferative activity against human MDA-MB-231 cells measured after 7 days by Celltiter-glo assay; assay type: functional, cell-based; conditions: MDA-MB-231, 168 h; outline: as §1
MDA-MB-468 [3] = assay: Antiproliferative activity against human MDA-MB-468 cells measured after 7 days by Celltiter-glo assay; assay type: functional, cell-based; conditions: MDA-MB-468, 168 h; outline: as §1
MDA-MB-468 [4] = assay: Inhibition of PI3K in human MDA-MB-468 cells assessed as reduction in AKT phosphorylation at S473 residue at 1 uM measured after 6 to 72 hrs by Western blot analysis; assay type: cell-based
Outline: (§2)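 MDA-MB-468 cells seeded overnight, then exposed for 6 h; control medium contained 1‰ DMSO. Lysates run on 8–12% SDS-PAGE and transferred to PVDF. Blots blocked in 5% BSA/TBST and probed for pAKT-Ser473/total AKT or pS6-Ser240/total S6, with β-actin as loading control. HRP secondary with ECL detection; bands quantified by densitometry. Three independent experiments.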

MDA-MB-468 [5] = assay: Inhibition of PI3K in human MDA-MB-468 cells assessed as reduction in pS6 phosphorylation at S240 residue at 1 uM measured after 6 to 72 hrs by Western blot analysis; assay type: cell-based; outline: as §2
MDA-MB-468 [6] = assay: Activation of ERK in human MDA-MB-468 cells assessed as increase in ERK autophosphorylation at T202 residue at 1 uM measured after 6 to 72 hrs by Western blot analysis; assay type: cell-based
Outline: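 MDA-MB-468 cells seeded in six-well plates, incubated overnight, then treated for 6 h, with 1‰ (v/v) DMSO medium as control. Lysates cleared at 4 °C, protein quantified by BCA, resolved by 8-12% SDS-PAGE and transferred to PVDF. Membranes blocked in 5% BSA/TBST, probed with primary antibodies (pERK-Thr202, total ERK, cleaved PARP, β-actin) and HRP secondary. ECL detection, band densitometry.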

MDA-MB-468 [7] = assay: Induction of apoptosis in human MDA-MB-468 cells assessed as increase in cleaved PARP level at 1 uM […] by Western blot analysis; assay type: functional, cell-based
MDA-MB-468 [8] = assay: Inhibition of PI3K in human MDA-MB-468 cells assessed as reduction in BRCA1 mRNA level at 1 uM by Trizol reagent-based RT-PCR analysis; assay type: cell-based
Outline: (§3)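 Total RNA from treated MDA-MB-468 cells extracted with TRIzol. BRCA1 or BRCA2 mRNA quantified by real-time PCR with GAPDH as internal control. Results given as fold change relative to the internal control. Mean ± SD of three independent experiments.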

MDA-MB-468 [9] = assay: Inhibition of PI3K in human MDA-MB-468 cells assessed as reduction in BRCA2 mRNA level at 1 uM by Trizol reagent-based RT-PCR analysis; assay type: cell-based; outline: as §3
MDA-MB-468 [10] = assay: Inhibition of PI3K in human MDA-MB-468 cells assessed as reduction in RAD51 foci formation at 1 uM measured after 72 hrs by DAPI staining based immunofluorescence microscopic analysis; assay type: cell-based
Outline: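 RAD51 foci in MDA-MB-468 cells on coverslips after 72 h drug exposure. Cells fixed (3% formaldehyde), permeabilized (0.1% Triton X-100), blocked in 10% FBS/PBS, incubated overnight at 4 °C with rabbit anti-RAD51 polyclonal, then secondary antibody plus DAPI. Foci and percent positive cells (>5 foci per cell) counted from about 200 cells. Mean ± SD of three independent experiments.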

MDA-MB-468 [11] = assay: Inhibition of PI3K in human MDA-MB-468 cells assessed as increase in gammaH2AX foci formation at 1 uM measured after 72 hrs by DAPI staining based immunofluorescence microscopic analysis; assay type: cell-based
Outline: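 MDA-MB-468 cells on coverslips given drugs for 72 h. Fixed in 3% formaldehyde, permeabilized with 0.1% Triton X-100, blocked in 10% FBS/PBS, then rabbit anti-γH2AX (Ser139) overnight at 4 °C. Secondary antibody and DAPI stain followed. About 200 cells scored for foci; a cell was positive with more than 5 foci. Three independent experiments.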

MDA-MB-468 [12] = assay: Induction of DNA damage in human MDA-MB-468 cells at 1 uM measured after 72 hrs by comet assay; assay type: functional, cell-based
Outline: (§4)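 MDA-MB-468 cells treated for 72 h, harvested and run in a neutral comet assay. Ethidium bromide staining after electrophoresis. About 200 cell images per group analysed with CASP. DNA damage scored as tail intensity (percentage DNA in tail) and olive tail moment. Mean ± SD of three independent experiments.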

MDA-MB-468 [13] = assay: Induction of apoptosis in human MDA-MB-468 cells assessed as viable cells at 1 uM measured after 72 hrs by Annexin V-FITC/propidium iodide staining based flow cytometry (reference value: 95.2%); assay type: functional; conditions: MDA-MB-468, 72 h, read-out: Activity
MDA-MB-468 [14] = assay: Induction of apoptosis in human MDA-MB-468 cells assessed as early apoptotic cells at 1 uM measured after 72 hrs by Annexin V-FITC/propidium iodide staining based flow cytometry (reference value: 3.88%); assay type: functional
MDA-MB-468 [15] = assay: Induction of apoptosis in human MDA-MB-468 cells assessed as late apoptotic cells at 1 uM measured after 72 hrs by Annexin V-FITC/propidium iodide staining based flow cytometry (reference value: 0.78%); assay type: functional
MDA-MB-468 [16] = assay: Induction of apoptosis in human MDA-MB-468 cells assessed as necrotic cells at 1 uM measured after 72 hrs by Annexin V-FITC/propidium iodide staining based flow cytometry (reference value: 0.13%); assay type: functional
MDA-MB-468 [17] = assay: Antitumor activity against human MDA-MB-468 cells xenografted in BALB/c mouse assessed as tumor growth inhibition at 50 mg/kg, ip administered every 2 days for 34 days and measured at 2 days interval during compound dosing relative to control; assay type: functional; conditions: MDA-MB-468, ip, read-out: TGI
[18] = Toxicity in BALB/c mouse xenografted with human MDA-MB-468 cells assessed as mortality at 50 mg/kg, ip administered every 2 days for 34 days; assay type: organism-based; conditions: in vivo
Outline: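 Nude mice bearing subcutaneous right-flank MDA-MB-468 tumours (2 × 10^6 exponential-phase cells implanted). Randomised at about 100 mm³ tumour volume; 6 mice per group. Dosed ip every 2 days for 34 days. Vehicle controls received PBS with 5% DMSO. Body weight and tumour size recorded every 2 days; tumour volume calculated as ab²/2 from caliper diameters.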

BXPC-3 = assay: Antiproliferative activity against human BxPC3 cells measured after 7 days by Celltiter-glo assay; assay type: functional, cell-based; conditions: BXPC-3, 168 h; outline: as §1
A2780 = assay: Antiproliferative activity against human A2780 cells measured after 7 days by Celltiter-glo assay; assay type: functional, cell-based; conditions: A2780, 168 h; outline: as §1
Jurkat = assay: Antiproliferative activity against human Jurkat cells measured after 7 days by Celltiter-glo assay; assay type: functional, cell-based; conditions: 168 h; outline: as §1
DU-145 = assay: Antiproliferative activity against human DU145 cells measured after 7 days by Celltiter-glo assay; assay type: functional, cell-based; conditions: DU-145, 168 h; outline: as §1
A549 = assay: Antiproliferative activity against human A549 cells measured after 7 days by Celltiter-glo assay; assay type: functional, cell-based; conditions: A549, 168 h; outline: as §1
CAKI-1 = assay: Antiproliferative activity against human CAKI-1 cells measured after 7 days by Celltiter-glo assay; assay type: functional, cell-based; conditions: CAKI-1, 168 h; outline: as §1
Ramos = assay: Antiproliferative activity against human Ramos cells measured after 7 days by Celltiter-glo assay; assay type: functional, cell-based; conditions: 168 h; outline: as §1
SW-620 = assay: Antiproliferative activity against human SW620 cells measured after 7 days by Celltiter-glo assay; assay type: functional, cell-based; conditions: SW-620, 168 h; outline: as §1
MDA-MB-468 [19] = assay: Induction of DNA damage in human MDA-MB-468 cells at 2 uM measured after 72 hrs by comet assay; assay type: functional, cell-based; outline: as §4
MDA-MB-468 [20] = assay: Induction of apoptosis in human MDA-MB-468 cells assessed as viable cells at 2 uM measured after 72 hrs by Annexin V-FITC/propidium iodide staining based flow cytometry (reference value: 95.2%); assay type: functional
MDA-MB-468 [21] = conditions: Homo sapiens, 2 uM
MDA-MB-468 [22] = conditions: Homo sapiens, 2 uM; remark: listed apart in the source
MDA-MB-468 [23] = conditions: Homo sapiens, 2 uM; remark: listed apart in the source
Homo sapiens = organism: Homo sapiens; assay: Selectivity ratio of IC50 for recombinant human PARP1 to IC50 for PI3Kalpha (unknown origin)

Compound `O=C(c1cc(Cc2n[nH]c(=O)c3ccccc23)ccc1F)N1CCc2c(nc(-c3cccc4[nH]ncc34)nc2N2CCOCC2)C1` has an IC50 [1] of 6.17 nM and an IC50 [2] of 44.7 nM.
With `Nc1ncc(-c2nc3c(c(N4CCOCC4)n2)CCN(C(=O)c2cc(Cc4n[nH]c(=O)c5ccccc45)ccc2F)C3)cn1` the IC50 [1] was 2.57 nM, the IC50 [2] was 4.79 nM and the IC50 (HCT-116) was 1580 nM. It also gave an IC50 (HCC1937) of 3.47 µM, an IC50 (MDA-MB-231) of 3.55 µM and an IC50 (MDA-MB-468 [3]) of 2.57 µM. For the same compound, the inhibition (MDA-MB-468 [4]) was “Active”, the inhibition (MDA-MB-468 [5]) was “Active” and the Activity (MDA-MB-468 [6]) was “Active”. For the same compound, the Activity (MDA-MB-468 [7]) was “Active”, the inhibition (MDA-MB-468 [8]) was “Active” and the inhibition (MDA-MB-468 [9]) was “Active”. The inhibition (MDA-MB-468 [10]) was “Active”, the inhibition (MDA-MB-468 [11]) was “Active” and the Activity (MDA-MB-468 [12]) was “Active”. The viability at 1 µM (MDA-MB-468 [13]) was 65.9%, the Activity (MDA-MB-468 [14]) was 14.6% and the Activity (MDA-MB-468 [15]) was 19.4%. For the same compound, the Activity (MDA-MB-468 [16]) was 1.15%, the inhibition in vivo at 50 mg/kg (MDA-MB-468 [17]) was 52.7% and the Activity [18] was “Non-Toxic”.
`O=C(c1cc(Cc2n[nH]c(=O)c3ccccc23)ccc1F)N1CCN(c2nc(-c3ccc4cn[nH]c4c3)nc(N3CCOCC3)n2)CC1` gave an IC50 [1] of 0.676 nM and an IC50 [2] greater than 10000 nM.
`O=C(c1cc(Cc2n[nH]c(=O)c3ccccc23)ccc1F)N1CCN(c2nc(-c3cccc4[nH]ncc34)nc(N3CCOCC3)n2)CC1` showed an IC50 [1] of 0.437 nM and an IC50 [2] of 347 nM.
`O=C(c1cc(Cc2n[nH]c(=O)c3ccccc23)ccc1F)N1CCN(C(=O)C2CC2)CC1` [OLAPARIB] showed an IC50 (HCT-116) of 3020 nM, an IC50 (HCC1937) of 4.57 µM and an IC50 (MDA-MB-231) of 18.2 µM. For the same compound, the IC50 (MDA-MB-468 [3]) was 13.8 µM, the IC50 (BXPC-3) was 11.7 µM and the IC50 (A2780) was 741 nM. For the same compound, the IC50 (Jurkat) was 1700 nM, the IC50 (DU-145) was 6.31 µM and the IC50 (A549) was 5.37 µM. It also gave an IC50 (CAKI-1) of 7.08 µM, an IC50 (Ramos) of 3.98 µM and an IC50 (SW-620) of 10.2 µM. For the same compound, the Activity (MDA-MB-468 [19]) was “Active”, the Activity (MDA-MB-468 [20]) was 91.5% and the inhibition (MDA-MB-468 [21]) was “Active”. The inhibition (MDA-MB-468 [22]) was “Active” and the inhibition (MDA-MB-468 [23]) was “Active”.
Work on `Nc1ccc(-c2nc3c(c(N4CCOCC4)n2)CCN(C(=O)c2cc(Cc4n[nH]c(=O)c5ccccc45)ccc2F)C3)cn1` yielded an IC50 [1] of 7.94 nM and an IC50 [2] of 30.2 nM.
`O=C(c1cc(Cc2n[nH]c(=O)c3ccccc23)ccc1F)N1CCN(c2nc(-c3cccc4[nH]ccc34)nc(N3CCOCC3)n2)CC1` gave an IC50 [1] of 0.646 nM and an IC50 [2] of 631 nM.
`Nc1ccc(-c2nc(N3CCOCC3)nc(N3CCN(C(=O)c4cc(Cc5n[nH]c(=O)c6ccccc56)ccc4F)CC3)n2)cc1` showed an IC50 [1] of 1.17 nM and an IC50 [2] of 331 nM.
Compound `Nc1ncc(-c2nc(N3CCOCC3)nc(N3CCN(C(=O)c4cc(Cc5n[nH]c(=O)c6ccccc56)ccc4F)CC3)n2)cn1` has an IC50 [1] of 0.832 nM, an IC50 [2] of 91.2 nM and a Ratio IC50 (Homo sapiens) of 120.
